Measured values taken from ChEMBL document CHEMBL1649357, “Protective effects of baicalin against ischemia/reperfusion injury in rat liver” (2010).
The source made the active and inactive calls. The rule behind the calls is not given here.

Legend:
[1] = test system: Rattus norvegicus; assay: Hepatoprotective activity in Sprague-Dawley rat ischemia-reperfusion model assessed as decrease of malondialdehyde level per gram of protein at 200 mg/kg, ip administered 24 hrs and 1 hr before ischemia relative to control; assay type: functional; details: route intraperitoneal
[2] = test system: Rattus norvegicus; assay: Hepatoprotective activity in Sprague-Dawley rat sham operated model assessed as decrease of glutathione level per gram of liver at 200 mg/kg, ip administered 24 hrs and 1 hr before ischemia relative to control; assay type: functional; details: route intraperitoneal
In short: (§1)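 Liver homogenate was precipitated with 1% picric acid. Total glutathione was measured by the glutathione reductase/DTNB/NADPH method at 412 nm, and GSSG the same way with 2-vinylpyridine. GSH is the difference, in µmol·g liver-1.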

[3] = test system: Rattus norvegicus; assay: Antiinflammatory activity in Sprague-Dawley rat sham operated model assessed as decrease of serum IL-6 level at 200 mg/kg, ip administered 24 hrs and 1 hr before ischemia by ELISA relative to control; assay type: functional; details: route intraperitoneal
[4] = test system: Rattus norvegicus; assay: Hepatoprotective activity in Sprague-Dawley rat ischemia-reperfusion model assessed as decrease of glutathione level per gram of liver at 200 mg/kg, ip administered 24 hrs and 1 hr before ischemia relative to control; assay type: functional; details: route intraperitoneal; in short: as §1
[5] = test system: Rattus norvegicus; assay: Hepatoprotective activity in Sprague-Dawley rat ischemia-reperfusion model assessed as decrease of mitochondrial swelling in liver tissue at 200 mg/kg, ip administered 24 hrs and 1 hr before ischemia relative to control; assay type: functional, organism-based; parameters: dose 200 mg/kg
In short: (§2)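 Mitochondria were isolated by differential centrifugation in sucrose/Tris/EDTA, pH 7.2. Mitochondria (4 mg) were suspended in phosphate buffer pH 7.2 with 250 mM sucrose, 5 mM KH2PO4 and 1 µM rotenone at 25 °C. Initial swelling rate was taken as A520 change per min per mg protein.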

[6] = test system: Rattus norvegicus; assay: Hepatoprotective activity in Sprague-Dawley rat sham operated model assessed as decrease of caspase 8 activity in liver tissue at 200 mg/kg, ip administered 24 hrs and 1 hr before ischemia by relative to control
[7] = test system: Rattus norvegicus; assay: Antiinflammatory activity in Sprague-Dawley rat ischemia-reperfusion model assessed as inhibition of iNOS protein expression in liver tissue at 200 mg/kg, ip administered 24 hrs and 1 hr before ischemia by Western blot analysis; assay type: functional, organism-based; parameters: dose 200 mg/kg
In short: (§3)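 Liver homogenates were blotted, and nuclear and cytosolic fractions were isolated with NE-PER reagents. 20 µg protein per lane was run on 10% gels and transferred to nitrocellulose, with 5% milk block for 60 min. Polyclonal antibodies detected iNOS, COX-2, HO-1, NF-κB/p65, IκB-α and lamin B1, with β-actin as control, read by ECL.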

[8] = test system: Rattus norvegicus; assay: Antiinflammatory activity in Sprague-Dawley rat sham operated model assessed as decrease of serum TNFalpha level at 200 mg/kg, ip administered 24 hrs and 1 hr before ischemia by ELISA relative to control; assay type: functional; details: route intraperitoneal
[9] = test system: Rattus norvegicus; assay: Hepatoprotective activity in Sprague-Dawley rat ischemia-reperfusion model assessed as protection against apoptosis in liver tissue at 200 mg/kg, ip administered 24 hrs and 1 hr before ischemia by TUNEL assay; assay type: functional, organism-based; parameters: dose 200 mg/kg
In short: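 TUNEL kit staining was done on liver sections. TUNEL-positive cells were counted in randomly chosen 400× fields per section.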

[10] = test system: Rattus norvegicus; assay: Antiinflammatory activity in Sprague-Dawley rat ischemia-reperfusion model assessed as inhibition of iNOS mRNA expression in liver tissue at 200 mg/kg, ip administered 24 hrs and 1 hr before ischemia by RT-PCR analysis; assay type: functional, organism-based; parameters: dose 200 mg/kg
[11] = test system: Rattus norvegicus; assay: Hepatoprotective activity in Sprague-Dawley rat sham operated model assessed as decrease of mitochondrial swelling in liver tissue at 200 mg/kg, ip administered 24 hrs and 1 hr before ischemia relative to control; assay type: functional, organism-based; parameters: dose 200 mg/kg; in short: as §2
[12] = test system: Rattus norvegicus; assay: Hepatoprotective activity in Sprague-Dawley rat ischemia-reperfusion model assessed as decrease of caspase 8 activity in liver tissue at 200 mg/kg, ip administered 24 hrs and 1 hr before ischemia […] relative to control; assay type: functional, organism-based; parameters: dose 200 mg/kg
In short: (§4)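 Liver (1 g) was homogenized in Tris/MgCl2/EGTA buffer and spun at 600g, then 40000g. 30 µg cytosolic protein was preincubated 15 min at room temperature in HEPES/EDTA/NaCl/Triton/10 mM DTT. Fluorogenic substrate was then added at 200 µM and incubated at 37 °C. Fluorescence (ex 400/em 490 nm) was read at 120 min and expressed as % of vehicle I/R.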

[13] = test system: Rattus norvegicus; assay: Hepatoprotective activity in Sprague-Dawley rat ischemia-reperfusion model assessed as decrease of serum ALT level at 200 mg/kg, ip administered 24 hrs and 1 hr before ischemia; assay type: functional; details: route intraperitoneal
In short: (§5)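 Serum ALT was read spectrophotometrically with a kit at 5 h reperfusion, in U·L-1, mean ± SEM, n = 8-10.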

[14] = test system: Rattus norvegicus; assay: Antiinflammatory activity in Sprague-Dawley rat ischemia-reperfusion model assessed as decrease of serum IL-6 level at 200 mg/kg, ip administered 24 hrs and 1 hr before ischemia by ELISA relative to control; assay type: functional; details: route intraperitoneal
[15] = test system: Rattus norvegicus; assay: Antiinflammatory activity in Sprague-Dawley rat ischemia-reperfusion model assessed as decrease of serum TNFalpha level at 200 mg/kg, ip administered 24 hrs and 1 hr before ischemia by ELISA relative to control; assay type: functional; details: route intraperitoneal
[16] = test system: Rattus norvegicus; assay: Antiinflammatory activity in Sprague-Dawley rat ischemia-reperfusion model assessed as inhibition of HO-1 mRNA expression in liver tissue at 200 mg/kg, ip administered 24 hrs and 1 hr before ischemia by RT-PCR analysis; assay type: functional, organism-based; parameters: dose 200 mg/kg
[17] = test system: Rattus norvegicus; assay: Antiinflammatory activity in Sprague-Dawley rat ischemia-reperfusion model assessed as increase in HO-1 protein expression in liver tissue at 200 mg/kg, ip administered 24 hrs and 1 hr before ischemia by Western blot analysis
[18] = test system: Rattus norvegicus; assay: Antiinflammatory activity in Sprague-Dawley rat ischemia-reperfusion model assessed as decrease of TNFalpha mRNA expression in liver tissue at 200 mg/kg, ip administered 24 hrs and 1 hr before ischemia by RT-PCR analysis; assay type: functional, organism-based; parameters: dose 200 mg/kg
[19] = test system: Rattus norvegicus; assay: Hepatoprotective activity in Sprague-Dawley rat ischemia-reperfusion model assessed as protection against histopathologic damage at 200 mg/kg, ip administered 24 hrs and 1 hr before ischemia by TUNEL staining; assay type: functional; details: route intraperitoneal, in the assay text read “by hematoxylin and eosin staining” for “by TUNEL staining”
In short: (§6)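 Left-lobe tissue was fixed in formalin and paraffin sections (5 µm) were stained with H&E. Injury was scored at 200× by point counting on an ordinal severity scale (grade 0 = minimal or none).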

[20] = test system: Rattus norvegicus; assay: Antiinflammatory activity in Sprague-Dawley rat ischemia-reperfusion model assessed as inhibition of COX2 mRNA expression in liver tissue at 200 mg/kg, ip administered 24 hrs and 1 hr before ischemia by RT-PCR analysis; assay type: functional, organism-based; parameters: dose 200 mg/kg
[21] = test system: Rattus norvegicus; assay: Hepatoprotective activity in Sprague-Dawley rat sham operated model assessed as decrease of serum ALT level at 200 mg/kg, ip administered 24 hrs and 1 hr before ischemia; assay type: functional; details: route intraperitoneal; in short: as §5
[22] = test system: Rattus norvegicus; assay: Hepatoprotective activity in Sprague-Dawley rat sham operated model assessed as decrease of caspase 3 activity in liver tissue at 200 mg/kg, ip administered 24 hrs and 1 hr before ischemia by fluorogenic peptide substrate assay relative to control
[23] = test system: Rattus norvegicus; assay: Antiinflammatory activity in Sprague-Dawley rat ischemia-reperfusion model assessed as inhibition of degradation of IkappaB-alpha in liver tissue at 200 mg/kg, ip administered 24 hrs and 1 hr before ischemia by Western blot analysis; assay type: functional, organism-based; parameters: dose 200 mg/kg; in short: as §3
[24] = test system: Rattus norvegicus; assay: Antiinflammatory activity in Sprague-Dawley rat ischemia-reperfusion model assessed as inhibition of COX2 protein expression in liver tissue at 200 mg/kg, ip administered 24 hrs and 1 hr before ischemia by Western blot analysis; assay type: functional, organism-based; parameters: dose 200 mg/kg; in short: as §3
[25] = test system: Rattus norvegicus; assay: Antiinflammatory activity in Sprague-Dawley rat ischemia-reperfusion model assessed as decrease of IL-6 mRNA expression in liver tissue at 200 mg/kg, ip administered 24 hrs and 1 hr before ischemia by RT-PCR analysis; assay type: functional, organism-based; parameters: dose 200 mg/kg
[26] = test system: Rattus norvegicus; assay: Antiinflammatory activity in Sprague-Dawley rat ischemia-reperfusion model assessed as inhibition of nuclear localization of NF-kappaB/p65 subunit in liver tissue at 200 mg/kg, ip administered 24 hrs and 1 hr before ischemia by Western blot analysis; assay type: functional, organism-based; parameters: dose 200 mg/kg; in short: as §3
[27] = test system: Rattus norvegicus; assay: Hepatoprotective activity in Sprague-Dawley rat ischemia-reperfusion model assessed as decrease of caspase 3 activity in liver tissue at 200 mg/kg, ip administered 24 hrs and 1 hr before ischemia […] relative to control; assay type: functional, organism-based; parameters: dose 200 mg/kg; in short: as §4
[28] = test system: Rattus norvegicus; assay: Hepatoprotective activity in Sprague-Dawley rat ischemia-reperfusion model assessed as decrease of TRADD protein expression in liver tissue at 200 mg/kg, ip administered 24 hrs and 1 hr before ischemia by Western blot analysis; assay type: functional, organism-based; parameters: dose 200 mg/kg
[29] = test system: Rattus norvegicus; assay: Hepatoprotective activity in Sprague-Dawley rat sham operated model assessed as protection against histopathologic damage at 200 mg/kg, ip administered 24 hrs and 1 hr before ischemia by TUNEL staining; assay type: functional; details: route intraperitoneal, in the assay text read “by hematoxylin and eosin staining” for “by TUNEL staining”; in short: as §6
[30] = test system: Rattus norvegicus; assay: Hepatoprotective activity in Sprague-Dawley rat sham operated model assessed as decrease of malondialdehyde level per gram of protein at 200 mg/kg, ip administered 24 hrs and 1 hr before ischemia relative to control; assay type: functional; details: route intraperitoneal

SMILES: O=C(O)[C@H]1O[C@@H](Oc2cc3oc(-c4ccccc4)cc(=O)c3c(O)c2O)[C@H](O)[C@@H](O)[C@@H]1O [BAICALIN]
- Activity [1]: 0.31 nmol
- Activity [2]: 5.5 µmol
- Activity [3]: 37.6 pg/mL
- Activity [4]: 4.98 µmol
- Activity [5]: Active
- Activity [6]: Active
- inhibition [7]: Active
- Activity [8]: 17.8 pg/mL
- Activity [9]: Active
- inhibition [10]: inactive
- Activity [11]: Active
- Activity [12]: Active
- Activity [13]: 2658.1 U/L
- Activity [14]: 77.4 pg/mL
- Activity [15]: 64.8 pg/mL
- inhibition [16]: Active
- increase [17]: Active
- Activity [18]: inactive
- Activity [19]: 1.6
- inhibition [20]: Active
- Activity [21]: 42.5 U/L
- Activity [22]: Active
- inhibition [23]: Active
- inhibition [24]: Active
- Activity [25]: Active
- inhibition [26]: Active
- Activity [27]: Active
- Activity [28]: Active
- Activity [29]: 0.45
- Activity [30]: 0.35 nmol
